In brackets after ≈: the same amount, converted by molar mass. Where two headings read alike, the source gives them in different places.
Legend:
P. falciparum NF54 [1] = details: read-out: IC50 PfNF54; reference drugs; ref Singh et al. 33; cited from earlier work
P. falciparum K1 [2] = details: read-out: IC50 PfK1; reference drugs; ref Singh et al. 33; cited from earlier work
hERG channel = hERG channel (Homo sapiens, UniProt Q12809); experiment: hERG channel inhibition; assay type: biochemical
Solubility at pH 6.8 = assay type: physicochemical; details: pH 6.8, aqueous buffer
[3] = PAMPA parallel artificial membrane permeability assay; assay type: in vitro ADME; details: fraction absorbed
[4] = In vitro metabolic stability in mouse liver microsomes; assay type: in vitro ADME
[5] = In vitro metabolic stability in human liver microsomes; assay type: in vitro ADME
P. falciparum NF54 [6] = experiment: Pf NF54 activity determined at NITD; assay type: cell-based; details: Plasmodium falciparum, NF54, read-out: IC50 PfNF54
[7] = Aqueous solubility, miniaturized shake flask method; assay type: physicochemical; details: aqueous solution, 25 °C, thermodynamic from solid
[8] = Microsomal metabolic stability, human liver microsomes; assay type: in vitro ADME; details: pooled human liver microsomes, pH 7.4
How it was run: (§1)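 Test compound at 0.1 μM incubated at 37 °C, in duplicate, with liver microsomes (mouse, rat or pooled human; final protein 0.4 mg/mL) in 0.1 M phosphate buffer pH 7.4, with and without 1 mM NADPH. Quenched with ice-cold acetonitrile containing internal standard, centrifuged, and supernatant analysed by LC–MS/MS. Parent remaining after 30 min expressed as percent.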

[9] = Microsomal metabolic stability, mouse liver microsomes; assay type: in vitro ADME; details: pH 7.4
How it was run: as §1

[10] = Microsomal metabolic stability, rat liver microsomes; assay type: in vitro ADME; details: pH 7.4
How it was run: as §1

[11] = Pharmacokinetic studies in rats; assay type: in vivo; details: rat, plasma, iv, 1 mg/kg
[12] = P. berghei mouse model efficacy; assay type: in vivo, Plasmodium berghei (NMRI mice); details: female, NMRI, plasma, po, 100 mg/kg
[13] = P. falciparum SCID mouse model efficacy; assay type: in vivo, Plasmodium falciparum (NOD-scid IL-2Rγnull mice); details: female, NOD-scid IL-2Rγnull, plasma, po, 25 mg/kg
P. falciparum NF54 [14] = experiment: In vitro antiplasmodium assay; assay type: cell-based, Plasmodium falciparum; details: for in vitro antiplasmodium activity (in words): authors' Pf assays
P. falciparum K1 [15] = experiment: In vitro antiplasmodium assay; assay type: cell-based; details: Plasmodium falciparum, K1, read-out: IC50 PfK1
[16] = system: Chinese hamster ovarian (CHO) cell line; experiment: Cytotoxicity MTT assay; assay type: cell-based; details: CHO cells, relative to 4-unsubstituted compound 3
[17] = system: Chinese hamster ovarian (CHO) cell line; details: read-out: IC50 (CHO); reference drug; ref Singh et al. 33; cited from earlier work
[18] = Plasmodium falciparum, NF54, read-out: IC50 PfNF54, drug-sensitive NF54 strain, mean of ≥2 independent experiments
[19] = read-out: IC50 PfNF54, drug-sensitive NF54 strain, mean of ≥2 independent experiments

Sequence of hERG channel (Q12809 whole entry): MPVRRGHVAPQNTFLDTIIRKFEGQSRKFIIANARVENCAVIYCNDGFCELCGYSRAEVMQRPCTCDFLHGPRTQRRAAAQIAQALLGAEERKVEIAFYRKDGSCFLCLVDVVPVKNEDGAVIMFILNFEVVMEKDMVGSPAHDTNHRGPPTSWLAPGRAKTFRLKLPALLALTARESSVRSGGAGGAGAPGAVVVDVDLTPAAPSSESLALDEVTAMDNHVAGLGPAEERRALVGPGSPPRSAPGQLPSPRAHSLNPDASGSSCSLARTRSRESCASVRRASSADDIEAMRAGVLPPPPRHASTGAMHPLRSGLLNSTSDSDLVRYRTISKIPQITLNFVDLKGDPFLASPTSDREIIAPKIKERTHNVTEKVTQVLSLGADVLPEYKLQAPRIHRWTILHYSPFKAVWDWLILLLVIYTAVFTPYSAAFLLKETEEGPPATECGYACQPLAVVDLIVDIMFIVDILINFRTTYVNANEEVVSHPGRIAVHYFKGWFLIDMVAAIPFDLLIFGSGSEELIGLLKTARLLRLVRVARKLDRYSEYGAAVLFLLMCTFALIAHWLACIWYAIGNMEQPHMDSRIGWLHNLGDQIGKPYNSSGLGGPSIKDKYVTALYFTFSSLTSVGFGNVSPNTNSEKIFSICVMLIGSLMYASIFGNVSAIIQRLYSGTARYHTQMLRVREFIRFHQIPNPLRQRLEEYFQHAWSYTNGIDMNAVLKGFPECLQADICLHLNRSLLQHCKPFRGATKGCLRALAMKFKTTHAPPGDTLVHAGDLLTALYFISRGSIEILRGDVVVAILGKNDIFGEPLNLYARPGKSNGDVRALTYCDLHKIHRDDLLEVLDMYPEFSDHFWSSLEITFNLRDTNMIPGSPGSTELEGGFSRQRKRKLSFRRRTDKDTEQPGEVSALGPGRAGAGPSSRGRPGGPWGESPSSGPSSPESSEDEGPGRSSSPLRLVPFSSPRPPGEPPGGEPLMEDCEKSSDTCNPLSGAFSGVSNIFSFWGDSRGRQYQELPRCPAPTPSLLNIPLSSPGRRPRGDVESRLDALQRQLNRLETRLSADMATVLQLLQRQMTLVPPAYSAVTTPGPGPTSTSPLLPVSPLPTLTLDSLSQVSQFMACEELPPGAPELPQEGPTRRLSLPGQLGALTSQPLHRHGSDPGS

SMILES | IC50 (hERG channel) | remaining at 0.5 h, 0.1 μM [8] | remaining at 0.5 h, 0.1 μM [9] | remaining at 0.5 h, 0.1 μM [10] | IC50 (P. falciparum NF54 [14]; [18]) | in vitro antiplasmodium activity (in words) (P. falciparum NF54 [14]) | also measured
C[C@H]1[C@H](OC(=O)CCC(=O)O)O[C@@H]2O[C@@]3(C)CC[C@H]4[C@H](C)CC[C@@H]1[C@@]24OO3 [Artesunate] | – | – | – | – | – | – | IC50 (P. falciparum NF54 [1]): 4 nM; IC50 (P. falciparum K1 [2]): 3 nM
CCN(CC)CCCC(C)Nc1ccnc2cc(Cl)ccc12 (stereo not shown) [Chloroquine] | – | – | – | – | – | – | IC50 (P. falciparum NF54 [1]): 16 nM; IC50 (P. falciparum K1 [2]): 194 nM
c1ccc(Cn2c(N3CCNCC3)nc3ccccc32)cc1 [Compound 1, Lerisetron, reference compound] | 320 nM | – | – | – | – | – | solubility (Solubility at pH 6.8): > 1000 µM; PAMPA (%FA) [3]: 99 %FA; In vitro metabolic stability in liver microsomes, mouse [4]: 29 µL/min/mg; In vitro metabolic stability in liver microsomes, human [5]: 26.6 µL/min/mg; IC50 (P. falciparum NF54 [6]): 810 nM
Cl.Clc1ccc2c(c1)nc(N1CCNCC1)n2Cc1ccccc1 [Compound 3] | 9 nM | 74.4% | 63% | 42.1% | – | – | solubility at 20 h ([7]; pH 2, simulated gastric fluid): 150 µM; solubility at 20 h ([7]; pH 6.5, aqueous buffer): 140 µM; half-life [11]: 1.98 h; AUC [12]: 377 µM·h; Cmax [12]: 20.6 µM; AUC [13]: 86 µM·h; Cmax [13]: 5.2 µM; solubility (Solubility at pH 6.8): 770 µM; PAMPA (%FA) [3]: 99 %FA
FC(F)(F)c1ccc2c(c1)nc(N1CCNCC1)n2Cc1ccccc1 [Compound 14c] | 150 nM | 92.2% | 82% | 95.6% | – | – | –
c1ccc2c(c1)nc(N1CCNCC1)n2Cc1ccncc1 [Compound 14i] | – | – | – | – | > 10000 nM | inactive | –
Clc1ccc2c(c1)nc(N1CCOCC1)n2Cc1ccccc1 [Compound 16a, 4-(1-Benzyl-5-chloro-1H benzo[d]imidazol-2-yl)morpholine] | – | – | – | – | > 1000 nM | – | –
Brc1ccc2c(c1)nc(N1CCNCC1)n2Cc1ccccc1 [Compound 16b, 1-Benzyl-5-bromo-2-(piperazin-1-yl)-1H-benzo[d]imidazole] | 30 nM | 88.2% | 94% | 89.8% | – | – | IC50 (P. falciparum NF54 [14]; [19]): 42.4 nM
Cl.Clc1ccc2c(c1)nc(N1CCNCC1)n2CCc1ccccc1 [Compound 16g, 5-Chloro-1-phenethyl-2-(piperazin-1-yl)-1H-benzo[d]imidazole Hydrochloride] | – | – | – | – | > 1000 nM | inactive | –
O=C1CN(c2nc3cc(Cl)ccc3n2Cc2ccccc2)CCN1 [Compound 17] | 2300 nM | – | – | – | > 1000 nM | – | –
CC(=O)N1CCN(c2nc3cc(Cl)ccc3n2Cc2ccccc2)CC1 [Compound 18] | 390 nM | – | – | – | > 1000 nM | – | –
N#CCN1CCN(c2nc3cc(Cl)ccc3n2Cc2ccccc2)CC1 [Compound 19] | 180 nM | 8.6% | 2% | 1.2% | 306 nM | – | IC50 (P. falciparum K1 [15]): 454 nM; solubility at 20 h ([7]; pH 2, simulated gastric fluid): > 150 µM; solubility at 20 h ([7]; pH 6.5, aqueous buffer): < 5 µM
O=C(O)CN1CCN(c2nc3cc(Cl)ccc3n2Cc2ccccc2)CC1 [Compound 20] | – | – | – | – | > 10000 nM | inactive | solubility at 20 h ([7]; pH 6.5, aqueous buffer): 200 µM (≈ 77 µg/mL)
O=C(NCCCNc1nc2ccccc2n1Cc1ccccc1)c1cc(Cl)cc(Cl)c1 [Compound 21] | – | – | – | – | 9510 nM | completely inactive | solubility at 20 h ([7]; pH 2, simulated gastric fluid): 10 µM (≈ 4.53 µg/mL)
Cc1ccc(C(=O)N2CCN(c3nc4ccccc4n3C)CC2)cc1.Cl [Compound 22] | – | – | – | – | > 10000 nM | completely inactive | –
Cc1ccc(C(=O)N2CCN(c3nc4cc(Cl)ccc4n3Cc3ccccc3)CC2)cc1 [Compound 23] | – | – | – | – | > 10000 nM | completely inactive | –

SMILES | IC50 (hERG channel) | remaining at 0.5 h, 0.1 μM [8] | remaining at 0.5 h, 0.1 μM [9] | remaining at 0.5 h, 0.1 μM [10] | IC50 (P. falciparum NF54 [14]; [18]) | in vitro antiplasmodium activity (in words) (P. falciparum NF54 [14]) | also measured
O=S(=O)(c1ccc(Cl)cc1)N1CCN(c2nc3cc(Cl)ccc3n2Cc2ccccc2)CC1 [Compound 25] | – | – | – | – | 5260 nM | completely inactive | –
Cc1ccc(Cn2c(N3CCC(C(=O)NCc4cccs4)CC3)nc3ccccc32)cc1 [Compound 26, 1-(1-(4-methylbenzyl)-1H-benzo[d]imidazol-2-yl)-N-(thiophen-2-ylmethyl)piperidine-4-carboxamide] | – | – | – | – | 600 nM | weakly active | solubility at 20 h ([7]; pH 6.5, aqueous buffer): < 5 µM
C[C@@H]1CN(c2nc3cc(Cl)ccc3n2Cc2ccccc2)C[C@H](C)N1 [Compound 27] | 17 nM | 23.2% | 31.3% | 36.5% | – | – | –
NC1CCN(c2nc3cc(Cl)ccc3n2Cc2ccccc2)CC1 [Compound 28] | 70 nM | 80.9% | 76% | 39.9% | – | – | –
NCCNc1nc2cc(Cl)ccc2n1Cc1ccccc1 [Compound 33, N^1-(1-benzyl-5-chloro-1H-benzo[d]imidazol-2-yl)ethane-1,2-diamine] | 2200 nM | 98.9% | 71.2% | 88% | – | – | hERG safety window (hERG channel; hERG versus antiplasmodium activity): 10 fold
NCCCNc1nc2cc(Br)ccc2n1Cc1ccccc1 [Compound 41, N^1-(1-Benzyl-5-bromo-1H-benzo[d]imidazol-2-yl)propane-1,3-diamine] | – | 99.4% | 98.6% | 97% | – | – | –
Cl.Clc1ccc2c(nc(N3CCNCC3)n2Cc2ccccc2)c1Cl [Compound 42a] | 590 nM | 76.3% | 72.5% | 66.1% | – | – | fold more cytotoxic than 3 [16]: ~4 fold
Clc1ccc2c(nc(N3CCNCC3)n2Cc2ccccc2)c1Br [Compound 42k] | – | 97.4% | 91.6% | 93.8% | – | – | fold more cytotoxic than 3 [16]: ~4 fold
Clc1ccc2c(c1)nc(C1CCNCC1)n2Cc1ccccc1 [Compound 46a, 1-Benzyl-5-chloro-2-(piperidin-4-yl)-1H-benzo[d]imidazole] | 460 nM | 91.8% | 97.6% | 92.9% | – | – | IC50 (P. falciparum NF54 [14]; [19]): 37.9 nM
Brc1ccc2c(c1)nc(C1CCNCC1)n2Cc1ccccc1 [Compound 46b] | – | 99.3% | 97.4% | 97.7% | – | – | –
COC(=O)c1ccc2c(c1)nc(C1CCNCC1)n2Cc1ccccc1 [Compound 46d] | – | – | – | – | – | inactive | –
CS(=O)(=O)c1ccc2c(c1)nc(C1CCNCC1)n2Cc1ccccc1.Cl [Compound 46e] | – | – | – | – | – | inactive | –
c1ccc(Cn2c(N3CCNCC3)nc3cnccc32)cc1 [Compound 57b] | – | – | – | – | > 1000 nM | inactive | –
Cl.c1ccc(Cn2c(N3CCNCC3)nc3ccccc32)nc1 [Compound 59] | – | – | – | – | 9770 nM | inactive | –
Cl.Cn1c(N2CCNCC2)nc2ccccc21 [Compound 60, 1-methyl-2-(piperazin-1-yl)-1H-benzo[d]imidazole hydrochloride] | – | – | – | – | – | inactive | IC50 (P. falciparum NF54 [14]; Plasmodium falciparum, NF54, read-out: IC50 PfNF54): > 10000 nM
CC[C@H]1CN2CCc3cc(OC)c(OC)cc3[C@@H]2C[C@@H]1C[C@H]1NCCc2cc(OC)c(OC)cc21 [Emetine] | – | – | – | – | – | – | IC50 [17]: 95 nM

From publication PMC7114883 (ACS Omega, 2020)
